In the M2OR odorant receptor database:

Tests used:
Details in all cases: stereoisomer not certain
[1] = target: T1, OR51L1 (Homo sapiens) (UniProt Q8NGJ5)
T1 sequence (whole entry): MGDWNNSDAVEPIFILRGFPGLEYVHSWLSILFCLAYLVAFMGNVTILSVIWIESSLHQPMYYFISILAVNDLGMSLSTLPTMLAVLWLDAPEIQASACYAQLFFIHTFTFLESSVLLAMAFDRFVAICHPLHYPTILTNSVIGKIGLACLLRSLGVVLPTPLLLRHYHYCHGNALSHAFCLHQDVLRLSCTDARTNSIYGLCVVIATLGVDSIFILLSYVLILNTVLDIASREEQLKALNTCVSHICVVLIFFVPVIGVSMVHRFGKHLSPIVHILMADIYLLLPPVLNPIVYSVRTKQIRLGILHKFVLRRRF
Outline: (§1)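 Whether a receptor–molecule pair is responsive (active) rests on the original authors' judgment that its measured signal was statistically different from baseline. Pairs without that judgment are non-responsive (inactive). Sources used varied assay methods, commonly transient luciferase assays in mammalian cell lines.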

[2] = target: T2, OR51I2 (Homo sapiens) (UniProt Q9H344)
T2 sequence (whole entry): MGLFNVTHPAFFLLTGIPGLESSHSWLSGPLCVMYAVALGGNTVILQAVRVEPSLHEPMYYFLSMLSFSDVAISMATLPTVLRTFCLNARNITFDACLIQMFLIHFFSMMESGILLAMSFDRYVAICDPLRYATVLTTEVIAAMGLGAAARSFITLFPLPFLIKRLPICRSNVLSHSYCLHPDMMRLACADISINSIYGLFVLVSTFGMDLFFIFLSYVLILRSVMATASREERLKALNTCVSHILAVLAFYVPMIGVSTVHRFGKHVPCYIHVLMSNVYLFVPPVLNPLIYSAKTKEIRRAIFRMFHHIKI
Outline: as §1

[3] = target: T3, OR51J1 (Homo sapiens) (UniProt Q9H342)
T3 sequence (whole entry): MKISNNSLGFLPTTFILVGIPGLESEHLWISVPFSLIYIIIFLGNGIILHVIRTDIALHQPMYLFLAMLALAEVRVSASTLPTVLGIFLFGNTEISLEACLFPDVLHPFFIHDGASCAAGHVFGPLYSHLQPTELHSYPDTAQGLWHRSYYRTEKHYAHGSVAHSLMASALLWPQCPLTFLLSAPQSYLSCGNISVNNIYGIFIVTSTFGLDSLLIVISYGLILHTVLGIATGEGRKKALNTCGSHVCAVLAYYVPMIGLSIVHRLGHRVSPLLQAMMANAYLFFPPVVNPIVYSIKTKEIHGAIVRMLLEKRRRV
Outline: as §1

[4] = target: T4, OR51M1 (Homo sapiens) (UniProt Q9H341)
T4 sequence (whole entry): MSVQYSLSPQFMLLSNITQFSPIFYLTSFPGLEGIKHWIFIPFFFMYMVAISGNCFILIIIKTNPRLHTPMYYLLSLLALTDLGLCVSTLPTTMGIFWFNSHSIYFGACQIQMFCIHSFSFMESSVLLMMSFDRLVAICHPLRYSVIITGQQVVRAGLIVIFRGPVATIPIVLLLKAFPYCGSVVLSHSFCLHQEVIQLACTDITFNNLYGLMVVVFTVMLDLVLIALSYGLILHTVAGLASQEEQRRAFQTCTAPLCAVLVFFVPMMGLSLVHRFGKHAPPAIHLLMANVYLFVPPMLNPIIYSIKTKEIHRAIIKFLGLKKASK
Outline: as §1

[5] = target: T5, OR51Q1 (Homo sapiens) (UniProt Q8NH59)
T5 sequence (whole entry): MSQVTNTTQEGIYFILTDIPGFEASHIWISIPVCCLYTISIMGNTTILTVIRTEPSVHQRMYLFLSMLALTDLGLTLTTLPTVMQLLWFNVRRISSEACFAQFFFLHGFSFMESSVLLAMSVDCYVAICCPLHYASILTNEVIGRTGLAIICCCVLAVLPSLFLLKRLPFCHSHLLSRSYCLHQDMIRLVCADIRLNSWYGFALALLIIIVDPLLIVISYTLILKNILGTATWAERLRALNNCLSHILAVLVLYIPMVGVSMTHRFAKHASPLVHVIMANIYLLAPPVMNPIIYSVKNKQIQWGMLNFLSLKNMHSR
Outline: as §1

[6] = target: T6, OR51S1 (Homo sapiens) (UniProt Q8NGJ8)
T6 sequence (whole entry): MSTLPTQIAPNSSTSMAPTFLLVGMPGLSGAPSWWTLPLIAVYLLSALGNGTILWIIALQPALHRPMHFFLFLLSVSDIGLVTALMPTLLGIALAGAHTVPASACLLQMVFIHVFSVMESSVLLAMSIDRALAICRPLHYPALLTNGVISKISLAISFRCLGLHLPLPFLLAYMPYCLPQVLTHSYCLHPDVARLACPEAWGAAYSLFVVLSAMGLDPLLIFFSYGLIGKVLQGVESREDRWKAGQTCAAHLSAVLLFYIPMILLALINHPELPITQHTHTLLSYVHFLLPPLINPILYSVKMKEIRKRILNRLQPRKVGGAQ
Outline: as §1

[7] = target: T7, OR51T1 (Homo sapiens) (UniProt Q8NGJ9)
T7 sequence (whole entry): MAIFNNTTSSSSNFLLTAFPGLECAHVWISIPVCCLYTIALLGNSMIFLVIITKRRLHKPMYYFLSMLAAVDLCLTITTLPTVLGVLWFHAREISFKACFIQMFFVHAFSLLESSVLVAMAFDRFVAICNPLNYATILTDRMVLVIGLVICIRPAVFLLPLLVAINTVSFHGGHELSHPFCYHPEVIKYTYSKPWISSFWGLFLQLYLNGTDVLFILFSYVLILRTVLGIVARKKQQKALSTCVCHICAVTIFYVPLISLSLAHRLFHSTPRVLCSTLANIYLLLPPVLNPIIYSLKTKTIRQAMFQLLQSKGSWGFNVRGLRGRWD
Outline: as §1

[8] = target: T8, OR51V1 (Homo sapiens) (UniProt Q9H2C8)
T8 sequence (whole entry): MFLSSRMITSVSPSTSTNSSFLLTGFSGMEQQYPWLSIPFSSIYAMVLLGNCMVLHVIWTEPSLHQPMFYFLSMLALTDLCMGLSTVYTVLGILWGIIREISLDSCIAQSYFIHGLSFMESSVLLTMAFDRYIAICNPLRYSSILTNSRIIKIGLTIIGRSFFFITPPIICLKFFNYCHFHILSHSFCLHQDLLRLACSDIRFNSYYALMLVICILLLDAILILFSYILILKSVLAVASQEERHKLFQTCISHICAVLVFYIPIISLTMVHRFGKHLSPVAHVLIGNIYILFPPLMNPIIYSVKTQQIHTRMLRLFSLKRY
Outline: as §1

[9] = target: T9, OR52A1 (Homo sapiens) (UniProt Q9UKL2)
T9 sequence (whole entry): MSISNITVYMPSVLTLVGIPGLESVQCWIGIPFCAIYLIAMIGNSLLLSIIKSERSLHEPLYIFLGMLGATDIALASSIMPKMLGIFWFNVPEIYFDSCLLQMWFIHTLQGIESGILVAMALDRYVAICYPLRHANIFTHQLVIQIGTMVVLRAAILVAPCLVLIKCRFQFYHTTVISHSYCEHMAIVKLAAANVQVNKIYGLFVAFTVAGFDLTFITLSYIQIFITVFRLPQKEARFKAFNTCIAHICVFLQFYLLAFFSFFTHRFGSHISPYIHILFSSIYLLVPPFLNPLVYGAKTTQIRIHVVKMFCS
Outline: as §1

[10] = target: T10, OR52A4P (Homo sapiens) (UniProt A6NMU1)
T10 sequence (whole entry): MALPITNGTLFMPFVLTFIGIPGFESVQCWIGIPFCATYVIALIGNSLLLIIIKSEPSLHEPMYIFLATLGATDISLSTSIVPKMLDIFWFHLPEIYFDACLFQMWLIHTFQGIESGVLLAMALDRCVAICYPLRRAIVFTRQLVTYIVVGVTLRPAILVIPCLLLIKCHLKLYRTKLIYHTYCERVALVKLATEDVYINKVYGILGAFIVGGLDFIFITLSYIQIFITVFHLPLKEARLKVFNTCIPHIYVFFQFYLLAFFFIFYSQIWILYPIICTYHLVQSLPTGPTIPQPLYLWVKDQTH
Outline: as §1

[11] = target: T11, OR52A5 (Homo sapiens) (UniProt Q9H2C5)
T11 sequence (whole entry): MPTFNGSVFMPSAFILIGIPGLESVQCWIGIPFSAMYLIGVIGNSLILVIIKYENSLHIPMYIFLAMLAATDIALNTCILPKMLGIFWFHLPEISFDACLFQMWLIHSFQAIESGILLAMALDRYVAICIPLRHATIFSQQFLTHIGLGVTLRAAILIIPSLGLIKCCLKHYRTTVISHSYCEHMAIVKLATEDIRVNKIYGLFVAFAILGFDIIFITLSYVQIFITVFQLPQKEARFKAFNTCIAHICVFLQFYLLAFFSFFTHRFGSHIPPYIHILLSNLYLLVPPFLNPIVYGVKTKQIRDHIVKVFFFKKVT
Outline: as §1

[12] = target: T12, OR52B2 (Homo sapiens) (UniProt Q96RD2)
T12 sequence (whole entry): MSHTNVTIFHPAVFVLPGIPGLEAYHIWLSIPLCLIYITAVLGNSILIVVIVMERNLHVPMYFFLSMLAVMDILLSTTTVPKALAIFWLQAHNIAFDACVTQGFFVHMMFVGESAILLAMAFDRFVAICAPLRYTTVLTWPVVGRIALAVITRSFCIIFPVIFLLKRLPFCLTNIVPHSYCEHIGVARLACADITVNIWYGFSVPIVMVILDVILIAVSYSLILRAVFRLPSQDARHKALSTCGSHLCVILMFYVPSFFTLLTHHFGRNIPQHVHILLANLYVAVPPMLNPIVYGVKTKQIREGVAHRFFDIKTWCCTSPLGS
Outline: as §1

[13] = target: T13, OR52B4 (Homo sapiens) (UniProt Q8NGK2)
T13 sequence (whole entry): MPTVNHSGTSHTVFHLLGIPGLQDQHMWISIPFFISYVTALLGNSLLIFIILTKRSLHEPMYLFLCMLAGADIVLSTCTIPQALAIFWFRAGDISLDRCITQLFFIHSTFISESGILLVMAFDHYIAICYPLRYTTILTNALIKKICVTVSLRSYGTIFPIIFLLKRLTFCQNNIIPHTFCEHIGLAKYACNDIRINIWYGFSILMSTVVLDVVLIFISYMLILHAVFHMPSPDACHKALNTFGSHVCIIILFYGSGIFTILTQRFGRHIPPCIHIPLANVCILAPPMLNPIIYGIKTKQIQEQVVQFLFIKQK
Outline: as §1

[14] = target: T14, OR52B6 (Homo sapiens) (UniProt Q8NGF0)
T14 sequence (whole entry): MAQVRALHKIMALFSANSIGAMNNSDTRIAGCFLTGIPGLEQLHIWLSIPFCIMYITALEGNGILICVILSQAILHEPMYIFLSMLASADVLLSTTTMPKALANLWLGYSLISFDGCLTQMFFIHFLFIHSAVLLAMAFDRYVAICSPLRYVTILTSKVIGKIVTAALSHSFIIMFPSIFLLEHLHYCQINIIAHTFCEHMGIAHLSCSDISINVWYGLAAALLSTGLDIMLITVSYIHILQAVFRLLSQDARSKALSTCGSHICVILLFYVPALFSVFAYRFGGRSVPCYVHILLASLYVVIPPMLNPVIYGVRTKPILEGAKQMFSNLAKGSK
Outline: as §1

[15] = target: T15, OR52D1 (Homo sapiens) (UniProt Q9H346)
T15 sequence (whole entry): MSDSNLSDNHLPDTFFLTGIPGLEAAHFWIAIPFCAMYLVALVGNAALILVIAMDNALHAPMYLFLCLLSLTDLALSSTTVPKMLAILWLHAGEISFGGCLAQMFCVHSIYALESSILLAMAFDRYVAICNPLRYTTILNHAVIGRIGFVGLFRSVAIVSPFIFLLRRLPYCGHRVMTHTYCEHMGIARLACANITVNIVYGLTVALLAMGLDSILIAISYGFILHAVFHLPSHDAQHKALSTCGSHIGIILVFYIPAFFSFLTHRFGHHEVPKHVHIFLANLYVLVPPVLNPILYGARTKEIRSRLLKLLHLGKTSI
Outline: as §1

[16] = target: OR52E1 (Homo sapiens) (UniProt Q8NGJ3)
Outline: as §1

[17] = target: OR52E2 (Homo sapiens) (UniProt Q8NGJ4)
Outline: as §1

[18] = target: OR52E4 (Homo sapiens) (UniProt Q8NGH9)
Outline: as §1

[19] = target: OR52E5 (Homo sapiens) (UniProt Q8NH55)
Outline: as §1

[20] = target: OR52E6 (Homo sapiens) (UniProt Q96RD3)
Outline: as §1

Measured: odorant receptor agonist call;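 further: active if original authors judged signal statistically different from baseline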

Sequence of OR52E1 (Homo sapiens) (Q8NGJ3 whole entry): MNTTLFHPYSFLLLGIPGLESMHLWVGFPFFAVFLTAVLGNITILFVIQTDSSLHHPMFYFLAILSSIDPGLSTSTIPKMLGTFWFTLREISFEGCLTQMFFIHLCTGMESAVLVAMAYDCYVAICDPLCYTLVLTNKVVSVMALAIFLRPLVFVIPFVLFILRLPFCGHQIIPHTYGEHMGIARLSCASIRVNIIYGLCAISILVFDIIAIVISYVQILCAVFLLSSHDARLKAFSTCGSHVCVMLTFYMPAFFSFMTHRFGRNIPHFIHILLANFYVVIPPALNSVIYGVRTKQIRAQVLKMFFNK
Sequence of OR52E6 (Homo sapiens) (Q96RD3 whole entry): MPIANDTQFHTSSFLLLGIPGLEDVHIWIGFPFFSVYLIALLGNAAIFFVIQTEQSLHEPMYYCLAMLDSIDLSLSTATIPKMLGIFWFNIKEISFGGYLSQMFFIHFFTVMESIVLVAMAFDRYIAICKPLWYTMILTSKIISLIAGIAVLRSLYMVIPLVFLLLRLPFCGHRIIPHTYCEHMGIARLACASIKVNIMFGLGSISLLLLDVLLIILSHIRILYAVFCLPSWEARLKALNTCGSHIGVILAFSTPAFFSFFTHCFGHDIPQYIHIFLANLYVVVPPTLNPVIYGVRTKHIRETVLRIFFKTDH
Sequence of OR52E4 (Homo sapiens) (Q8NGH9 whole entry): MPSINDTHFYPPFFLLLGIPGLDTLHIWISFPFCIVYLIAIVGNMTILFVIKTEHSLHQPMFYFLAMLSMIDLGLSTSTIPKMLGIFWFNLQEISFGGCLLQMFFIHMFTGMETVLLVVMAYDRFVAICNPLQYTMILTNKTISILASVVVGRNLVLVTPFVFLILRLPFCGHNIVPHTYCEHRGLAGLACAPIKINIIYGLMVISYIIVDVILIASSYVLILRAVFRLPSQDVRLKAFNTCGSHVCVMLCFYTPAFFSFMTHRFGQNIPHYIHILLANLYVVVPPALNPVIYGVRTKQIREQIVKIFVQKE
Sequence of OR52E2 (Homo sapiens) (Q8NGJ4 whole entry): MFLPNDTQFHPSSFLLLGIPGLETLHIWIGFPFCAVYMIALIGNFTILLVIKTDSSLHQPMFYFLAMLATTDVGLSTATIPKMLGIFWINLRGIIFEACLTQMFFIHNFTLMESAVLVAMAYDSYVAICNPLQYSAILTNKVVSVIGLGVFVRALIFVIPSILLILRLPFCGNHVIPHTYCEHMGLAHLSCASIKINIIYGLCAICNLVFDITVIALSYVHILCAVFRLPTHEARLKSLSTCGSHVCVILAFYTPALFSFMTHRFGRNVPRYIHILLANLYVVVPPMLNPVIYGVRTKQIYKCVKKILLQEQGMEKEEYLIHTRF
Sequence of OR52E5 (Homo sapiens) (Q8NH55 whole entry): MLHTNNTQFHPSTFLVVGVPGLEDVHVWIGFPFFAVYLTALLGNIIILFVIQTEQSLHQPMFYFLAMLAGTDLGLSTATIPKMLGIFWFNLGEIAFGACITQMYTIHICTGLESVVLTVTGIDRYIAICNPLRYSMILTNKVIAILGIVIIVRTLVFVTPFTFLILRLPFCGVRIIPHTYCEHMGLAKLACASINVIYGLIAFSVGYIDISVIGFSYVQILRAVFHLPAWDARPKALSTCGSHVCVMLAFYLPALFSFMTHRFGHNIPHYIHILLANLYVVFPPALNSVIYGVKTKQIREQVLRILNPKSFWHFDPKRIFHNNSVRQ

CCCC(C)=O
inactive: [1]

CC(=O)c1c(C)c([N+](=O)[O-])c(C(C)(C)C)c([N+](=O)[O-])c1C
inactive: all assays above

CCC1OC(C)=C(O)C1=O (stereo not given)
not listed: [7] | [10] | [19]
inactive: all other assays above

CCC(=O)C(=O)CC
inactive: [1]

CC1CCCCCCCCCCCCC(=O)C1 (stereo not given)
inactive: all assays above

CCCCC(S)C(C)CO (stereo not given)
active: [7] | [11]
not listed: [16]
inactive: all other assays above

CCCC(S)CCOC(C)=O (stereo not given)
not listed: [7] | [10] | [19]
inactive: all other assays above
